GSK3beta inhib: human GSK3beta kinase inhibition. activity score (negative = inhibition), % at 10 µM. AID 2097. 300,000 compounds, 0.038% hits. GST-GSK3beta kinase, ADP-Glo luminescence, 60 min; active compounds read low. P49841;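 active = more than half of replicate wells score below -50%, meaning over 50% inhibition versus plate controls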
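test system = GST-tagged human GSK3beta kinase, cell-free | reagent = 25 µM ATP with peptide substrate | dosing = one dose of 10 µM per compound | schedule = 60 min reaction, RT | detection = luminescent ADP-Glo measurement of ADP formed | control set = DMSO neutral wells and GW8510 at 20 µM as positive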
CDK5 inh: blocks human CDK5/p35 kinase activity. Q00535+Q15078. Recombinant CDK5/p35, ADP-Glo luminescence, 60 min. inhibition, % at 10 µM. 330,000 compounds, 0.01% hits. AID 488839;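 active = highest replicate inhibition of at least 50% and at least 75% of replicates reaching 50%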
DYRK1A inh: blocks rat Dyrk1A kinase activity. 310,000 compounds, 0.43% hits. AID 504441. ADP-Glo luminescence, NFATc1 peptide. inhibition, % at 12.5 µM; in the data active = inhibition above about 50%
STK33 kinase inh: inhibitors of human STK33 kinase | AID 2661 | inhibition, % at 10 µM | purified STK33, MBP phosphorylation, ADP-Glo luminescence | Q9BYT3 | 320,000 compounds, 0.073% hits;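 active = inhibition at or above 25%, using the most active replicate where run in duplicate; inactive = inhibition below 25%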
GSK3A inh: human GSK-3 alpha kinase inhibition; P49840; ADP-Glo luminescence, 60 min; inhibition, % at 10 µM; 320,000 compounds, 0.1% hits;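 active = more than half of replicates show inhibition above 20%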;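 also: GST-tagged GSK-3 alpha with peptide substrate and 25 µM ATP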
Target sequence (P49840 whole entry, looked up): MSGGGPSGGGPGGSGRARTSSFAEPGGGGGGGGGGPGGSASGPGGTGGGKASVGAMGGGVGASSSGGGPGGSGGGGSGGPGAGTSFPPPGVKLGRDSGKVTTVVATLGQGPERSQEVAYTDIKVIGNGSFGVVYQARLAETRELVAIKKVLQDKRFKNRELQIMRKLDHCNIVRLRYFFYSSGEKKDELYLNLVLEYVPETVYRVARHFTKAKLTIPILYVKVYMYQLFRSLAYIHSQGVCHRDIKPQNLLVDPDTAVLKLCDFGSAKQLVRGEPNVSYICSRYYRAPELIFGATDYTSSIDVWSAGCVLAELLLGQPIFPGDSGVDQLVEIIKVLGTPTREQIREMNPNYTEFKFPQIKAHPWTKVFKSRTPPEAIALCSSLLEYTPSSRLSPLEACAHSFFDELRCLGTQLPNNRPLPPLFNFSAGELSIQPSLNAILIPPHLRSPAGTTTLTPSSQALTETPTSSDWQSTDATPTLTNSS
ADP-Glo artifact: interferes with ADP-Glo luciferase readout without Dyrk1A; ADP-Glo luciferase artifact assay, no Dyrk1A, luminescence; AC50, µM (highest dose often 12 µM); 1,300 tested, under 10 active; shares compounds with DYRK1A inh;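 active = fitted half-maximal dose AC50 no more than ten times the top valid tested dose, with luminescence dropping as dose rises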
Each line names hits and unclear results; the compound was inactive in the other large screens (follow-up assays come after a bar, where shown). The sample as a whole holds a higher share of hits than the screen did.

O=C1CC(c2ccc(S(=O)(=O)NC3CC3)cc2)CN1 (centres undefined)	DYRK1A inh 58 | ADP-Glo artifact inactive
O=C(COC(=O)c1cnccn1)Nc1cc(S(=O)(=O)N2CCOCC2)ccc1Cl	none (no result: GSK3beta inhib)
O=C(c1ccccc1)c1ccc2cc(O)ccc2c1	DYRK1A inh 64.2 | ADP-Glo artifact inactive
O=C1NC(=O)C(c2ccccc2[N+](=O)[O-])=C1Nc1ccc(O)c(Cl)c1	CDK5 inh 66, DYRK1A inh 87 (no result: GSK3beta inhib, GSK3A inh) | ADP-Glo artifact inactive
COc1ccc(C(=O)Nc2ccc3ccccc3n2)cc1OC	none (no result: STK33 kinase inh, GSK3A inh)
CC(=O)OCCN1C(=O)c2cccnc2C1=O	none
NC(N)=NC(=O)c1nc(Cl)c(N2CCCCCC2)nc1N	none (no result: GSK3beta inhib)
O=C(Nc1ccc2cn[nH]c2c1)c1ccccc1F	DYRK1A inh 54 | ADP-Glo artifact inactive
Oc1ccc(-c2nc(-c3ccc(O)c(O)c3)cs2)cc1	DYRK1A inh 71.6 | ADP-Glo artifact inactive
COc1cccc(Nc2nc(NCCO)c3ccccc3n2)c1	DYRK1A inh 52.3 (no result: GSK3A inh) | ADP-Glo artifact inactive
O=C(COC(=O)c1cc[n+]([O-])cc1)Nc1ccc2c(c1)OCCO2	none
C[N+](C)(CCOc1ccccc1)Cc1ccccc1 (tested in a mixture with another compound)	DYRK1A inh 92.3 | ADP-Glo artifact inactive
N/C(=N\OS(=O)(=O)c1ccc2ccccc2c1)c1ccccn1	none (no result: GSK3beta inhib, DYRK1A inh, STK33 kinase inh, GSK3A inh)
CCCNC(=O)c1cc(S(=O)(=O)N2CCCCC2)c[nH]1	none
c1ccc(Cc2nnc3sc(-c4ccc5c(c4)OCO5)nn23)cc1	none
COc1cccc(-c2nnc3sc(C4CCCCC4)nn23)c1	DYRK1A inh 53 | ADP-Glo artifact inactive
c1ccc(-c2nnc3sc(Cc4cccs4)nn23)cc1	DYRK1A inh 59 | ADP-Glo artifact inactive
CSc1nccc(NC(=O)c2cccc(Br)c2)n1	none
COc1ccc(-c2csc3ncnc(Sc4nnnn4C)c23)cc1	DYRK1A inh 50 (no result: GSK3beta inhib) | ADP-Glo artifact inactive
COc1ccccc1-c1sc2ccccc2c1C#Cc1ccc(N(C)C)cc1	DYRK1A inh 51 (no result: GSK3beta inhib) | ADP-Glo artifact inactive
CC(=O)c1ccc(NC(=S)Nc2ccc3cn[nH]c3c2)cc1	DYRK1A inh 57 | ADP-Glo artifact inactive
CC(C)C1CCN(C(=O)C2CCC(=O)N(CCc3ccc(Cl)cc3)C2)CC1 (centres undefined)	none
c1cnc(N2CCN(Cc3ccc4c(c3)OCO4)CC2)cn1	none (no result: GSK3beta inhib, DYRK1A inh)
Cc1cccc(OCC(=O)Nc2nc3ccc([N+](=O)[O-])cc3s2)c1	DYRK1A inh 63.6 | ADP-Glo artifact inactive
COc1ccc2c3c(ccc2c1)C(=O)/C(=C/O)CC3	DYRK1A inh 63 (no result: GSK3beta inhib, STK33 kinase inh, GSK3A inh) | ADP-Glo artifact inactive
COc1ccc(/C=c2\s/c(=C\C(=O)C(C)(C)C)[nH]c2=O)cc1O	DYRK1A inh 63.5, GSK3A inh 63.2 | ADP-Glo artifact inactive
O=C(Nc1ccc(Cl)cc1)Nc1ccc2c(c1)N1CCN=C1S2	DYRK1A inh 68 | ADP-Glo artifact inactive
N#CC1=C(N)Oc2ccc3ccc(O)cc3c2C1c1ccsc1 (centres undefined)	DYRK1A inh 76.7 (no result: STK33 kinase inh, GSK3A inh) | ADP-Glo artifact inactive
COc1ccc(CNC(=O)Cc2cn(C)c3ccccc23)c(OC)c1	none
Cn1c2ccccc2c2cc(/C=N/NC(=O)c3cc(O)ccc3O)ccc21	DYRK1A inh 61 | ADP-Glo artifact inactive
COc1ccccc1CCNC(=O)Cc1cccs1	none
c1ccc(-c2nnc(CSc3ccc4c(c3)OCCO4)o2)cc1	DYRK1A inh 54 | ADP-Glo artifact inactive
O=C1CCC(=O)c2ccc3c4c(ccc1c24)CC3	none (no result: GSK3beta inhib, STK33 kinase inh, GSK3A inh)
Cc1cc2c(ccc3[nH]onc32)n1	DYRK1A inh 51.1 | ADP-Glo artifact inactive
Cc1ccc(NC2=Nc3ccccc3CC2)cc1	none
Cc1ccc(C(=O)NCC(=O)OCC(=O)Nc2ccc(Cl)cc2C(F)(F)F)cc1C	none (no result: STK33 kinase inh, GSK3A inh)
COc1cc(/C=C2\SC(N)=NC2=O)ccc1O	DYRK1A inh 90, STK33 kinase inh 26 | ADP-Glo artifact inactive
Cc1cc(O)c2c(c1)C(=O)c1cc(O)cc(O)c1C2=O	DYRK1A inh 66.4 | ADP-Glo artifact inactive
CC1CCc2nc(NC(=O)c3ccc(N4C(=O)CCC4=O)cc3)sc2C1 (centres undefined)	DYRK1A inh 56.5 | ADP-Glo artifact inactive
O=C(Nc1c(C(=O)N2CCCC2)cnn1-c1ccccc1)c1cccc(F)c1	none
Nc1nc2ccc([N+](=O)[O-])cc2[nH]1	DYRK1A inh 55 | ADP-Glo artifact inactive
Cc1cc(C)c2oc(=O)cc(CN3CCN(Cc4ccc5c(c4)OCO5)CC3)c2c1	none (no result: STK33 kinase inh, GSK3A inh)
O=C1CC(c2ccc(S(=O)(=O)NCc3ccncc3)cc2)CN1 (centres undefined)	none
COc1ccc(Nc2ncnc3nc[nH]c23)cc1OC	DYRK1A inh 50.2 | ADP-Glo artifact inactive
CCOc1ccc(-n2c(C)nc3cc(C(=O)NCc4ccc5c(c4)OCO5)ccc32)cc1	none
COc1ccc2c(c1)C(=NN)c1cc(OC)ccc1-2	DYRK1A inh 79 | ADP-Glo artifact inactive
Cc1oc2ncnc(N)c2c1C	DYRK1A inh 50 | ADP-Glo artifact inactive
O=C(/C=C/c1ccc(O)cc1)c1ccc(O)cc1O	none
CCN(Cc1cc(=O)n2ccsc2n1)c1cccc2ccccc12	none
Cc1ccc(-c2oc3ncnc(N)c3c2-c2ccc(C)cc2)cc1	none
COc1cc(CO)cc(Br)c1OCc1cccnc1	DYRK1A inh 50.6 | ADP-Glo artifact inactive
COc1cc(CCNc2ccc3nnc(-c4ccccc4)n3n2)cc(OC)c1OC	none
COc1ccc2c(c1)C(=NNc1ccc(C(=O)O)cc1)c1cc(OC)ccc1-2	DYRK1A inh 83 | ADP-Glo artifact inactive
CC1(C)CC(NC(=O)Nc2ccc([N+](=O)[O-])cc2)CC(C)(C)N1	none (no result: DYRK1A inh)
CCn1c2ccccc2c2nc3cc(C(=O)O)ccc3nc21	DYRK1A inh 62.0 (no result: GSK3beta inhib, STK33 kinase inh, GSK3A inh) | ADP-Glo artifact inactive
Cc1cn(C2OC(COC(=O)c3ccccc3)C(O)C2Cl)c(=O)[nH]c1=O (centres undefined)	none
COc1cccc(C2CC(c3ccc(C)cc3)n3nc(N)nc3N2)c1 (centres undefined)	none
COc1ccc(C2=Nn3c(nnc3-c3ccco3)SC2)cc1	none
O=C(Nc1nc2c(s1)CCCC2)c1ccc(N2C(=O)CCC2=O)cc1	DYRK1A inh 66.9 | ADP-Glo artifact inactive
c1cncc(-c2csc(-c3cccnc3)n2)c1	DYRK1A inh 86 | ADP-Glo artifact inactive
O=C(Nc1cccc(S(=O)(=O)N2CCCCCC2)c1)c1ccc2c(c1)OCO2	none
CN1CCc2c(sc3nc(NN)n(Cc4ccccc4)c(=O)c23)C1	none

From PubChem BioAssay
